Positions count from the first letter of the chain named. pIC50: −log10 of the molar value.
What was measured:
[1] = target: D-alanyl-D-alanine carboxypeptidase (Actinomadura sp. R39, UniProt P39045); assay: Inhibition of Actinomadura sp. R39 penicillin-binding protein preincubated for 60 mins before addition of substrate mixture of (R)-[2-(benzoylamino)propionylsulfanyl]acetic acid and 5,5'-dithiobis(2-nitrobenzoic acid)
Outline: (§1)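 Purified R39 (3.5 nM) preincubated with compound in 10 mM sodium phosphate pH 7.2, 100 mM NaCl, 100 mM D-alanine, 0.01 mg/mL BSA, 60 min, 25 °C. S2d then added (final 1 mM) with DTNB (final 0.5 mM; 1% v/v DMF). Initial hydrolysis rate read at 412 nm. Spontaneous substrate hydrolysis was measured without enzyme. Triplicates. IC50 from nonlinear regression of RA across a concentration range.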

Streptococcus pneumoniae = assay: Inhibition of Streptococcus pneumoniae PBP1B assessed as residual activity at 1 mM after 60 mins by SDS-PAGE
[2] = target: T1, Penicillin-binding protein 2x (Streptococcus pneumoniae serotype 4 (strain ATCC BAA-334 / TIGR4)) (UniProt P14677); assay: Inhibition of penicillin-resistant Streptococcus pneumoniae 5204 PBP2X assessed as residual activity at 100 uM preincubated for 4 hrs before addition of substrate mixture of (R)-[2-(benzoylamino)propionylsulfanyl]acetic acid and 5,5'-dithiobis(2-nitrobenzoic acid)
T1 sequence (whole entry): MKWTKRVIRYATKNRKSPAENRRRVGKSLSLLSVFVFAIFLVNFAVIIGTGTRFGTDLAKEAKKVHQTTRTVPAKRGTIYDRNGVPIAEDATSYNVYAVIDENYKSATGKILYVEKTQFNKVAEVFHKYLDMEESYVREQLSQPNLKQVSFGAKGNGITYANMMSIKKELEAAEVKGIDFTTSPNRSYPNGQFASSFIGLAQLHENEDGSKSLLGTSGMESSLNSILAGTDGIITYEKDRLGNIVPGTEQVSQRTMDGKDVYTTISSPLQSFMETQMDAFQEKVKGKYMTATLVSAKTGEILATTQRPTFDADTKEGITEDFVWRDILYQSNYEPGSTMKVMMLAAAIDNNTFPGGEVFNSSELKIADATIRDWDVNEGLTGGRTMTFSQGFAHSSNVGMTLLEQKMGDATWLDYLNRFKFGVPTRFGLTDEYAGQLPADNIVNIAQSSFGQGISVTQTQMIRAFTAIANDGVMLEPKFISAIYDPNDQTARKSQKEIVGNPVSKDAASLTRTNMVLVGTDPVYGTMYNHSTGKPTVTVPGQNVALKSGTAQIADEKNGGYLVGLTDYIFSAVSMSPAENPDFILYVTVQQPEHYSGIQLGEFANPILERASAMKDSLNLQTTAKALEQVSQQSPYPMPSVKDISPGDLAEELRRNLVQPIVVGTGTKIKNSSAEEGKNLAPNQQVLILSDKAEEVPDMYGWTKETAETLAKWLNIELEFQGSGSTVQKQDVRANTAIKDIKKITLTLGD
Outline: (§2)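 PBP2x-5204 (0.6 μM) preincubated with compound in 10 mM sodium phosphate pH 7.0, 70 mM D-alanine, 0.01 mg/mL BSA, 4 h, 25 °C. S2d (final 1 mM) and DTNB (final 0.5 mM) then added. Residual activity taken from initial rate at 412 nm against uninhibited enzyme (six replicates per plate). Triplicates. IC50 by nonlinear regression.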

[3] = target: T2, Penicillin-binding protein 2X (Streptococcus pneumoniae R6) (UniProt P59676); assay: Inhibition of penicillin-sensitive Streptococcus pneumoniae R6 PBP2X assessed as residual activity at 100 uM preincubated for 60 mins before addition of substrate mixture of (R)-[2-(benzoylamino)propionylsulfanyl]acetic acid and 5,5'-dithiobis(2-nitrobenzoic acid)
T2 sequence (whole entry): T1 sequence (whole entry) with T385M
Outline: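 PBP2x-R6 (0.09 μM) preincubated with compound in 10 mM sodium phosphate pH 7.0, 0.01 mg/mL BSA, 60 min, 25 °C. S2d (final 1 mM) and DTNB (final 0.5 mM) then added. Residual activity from initial rate at 412 nm, relative to enzyme-only wells. Triplicates. Repeated with 0.01% Triton X-100 when RA <80%.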

[4] = Solubility in sodium phosphate buffer saline of pH 7.2; type: physicochemical
[5] = target: D-alanyl-D-alanine carboxypeptidase (Actinomadura sp. R39) (UniProt P39045); assay: Inhibition of Actinomadura sp. R39 penicillin-binding protein assessed as residual activity at 100 uM preincubated for 60 mins before addition of substrate mixture of (R)-[2-(benzoylamino)propionylsulfanyl]acetic acid and 5,5'-dithiobis(2-nitrobenzoic acid); outline: as §1
[6] = target: T2, Penicillin-binding protein 2X (Streptococcus pneumoniae R6); assay: Inhibition of penicillin-sensitive Streptococcus pneumoniae R6 PBP2X assessed as residual activity at 500 uM preincubated for 60 mins before addition of substrate mixture of (R)-[2-(benzoylamino)propionylsulfanyl]acetic acid and 5,5'-dithiobis(2-nitrobenzoic acid)
Outline: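 S. pneumoniae PBP2xR6 (0.09 μM) was preincubated with compound in 10 mM sodium phosphate pH 7.0 with 0.01 mg/mL BSA, for 60 min at 25 °C. S2d (1 mM final) and DTNB (0.5 mM final) were added, and the initial hydrolysis rate was monitored at 412 nm. Uninhibited activity (six replicates per plate) was set as 100%; assays ran in triplicate.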

[7] = target: T1, Penicillin-binding protein 2x (Streptococcus pneumoniae serotype 4 (strain ATCC BAA-334 / TIGR4)); assay: Inhibition of penicillin-resistant Streptococcus pneumoniae 5204 PBP2X assessed as residual activity at 500 uM preincubated for 4 hrs before addition of substrate mixture of (R)-[2-(benzoylamino)propionylsulfanyl]acetic acid and 5,5'-dithiobis(2-nitrobenzoic acid); outline: as §2
[8] = Solubility in sodium phosphate buffer saline of pH 7.2 at 1 mM; type: physicochemical; settings: pH 7.2, 1000 µM
[9] = target: D-alanyl-D-alanine carboxypeptidase (Actinomadura sp. R39) (UniProt P39045); assay: Inhibition of Actinomadura sp. R39 penicillin-binding protein at 0.5 mM preincubated for 60 mins before addition of substrate mixture of (R)-[2-(benzoylamino)propionylsulfanyl]acetic acid and 5,5'-dithiobis(2-nitrobenzoic acid)
Outline: (§3)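 Purified Actinomadura R39 D,D-peptidase (3.5 nM) was preincubated with compound for 60 min at 25 °C. S2d (1 mM final) and DTNB (0.5 mM final) were then added, with 1% v/v DMF. Initial rate was read at 412 nm, corrected for enzyme-free hydrolysis, in triplicate.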

[10] = target: Penicillin-binding protein 2x (Streptococcus pneumoniae serotype 4 (strain ATCC BAA-334 / TIGR4), UniProt P14677); assay: Inhibition of penicillin-resistant Streptococcus pneumoniae 5204 PBP2X preincubated for 4 hrs before addition of substrate mixture of (R)-[2-(benzoylamino)propionylsulfanyl]acetic acid and 5,5'-dithiobis(2-nitrobenzoic acid); outline: as §2
[11] = target: D-alanyl-D-alanine carboxypeptidase (Actinomadura sp. R39) (UniProt P39045); assay: Inhibition of Actinomadura sp. R39 penicillin-binding protein assessed as residual activity at 500 uM preincubated for 60 mins before addition of substrate mixture of (R)-[2-(benzoylamino)propionylsulfanyl]acetic acid and 5,5'-dithiobis(2-nitrobenzoic acid); outline: as §3

D-alanyl-D-alanine carboxypeptidase, sequence (P39045 whole entry): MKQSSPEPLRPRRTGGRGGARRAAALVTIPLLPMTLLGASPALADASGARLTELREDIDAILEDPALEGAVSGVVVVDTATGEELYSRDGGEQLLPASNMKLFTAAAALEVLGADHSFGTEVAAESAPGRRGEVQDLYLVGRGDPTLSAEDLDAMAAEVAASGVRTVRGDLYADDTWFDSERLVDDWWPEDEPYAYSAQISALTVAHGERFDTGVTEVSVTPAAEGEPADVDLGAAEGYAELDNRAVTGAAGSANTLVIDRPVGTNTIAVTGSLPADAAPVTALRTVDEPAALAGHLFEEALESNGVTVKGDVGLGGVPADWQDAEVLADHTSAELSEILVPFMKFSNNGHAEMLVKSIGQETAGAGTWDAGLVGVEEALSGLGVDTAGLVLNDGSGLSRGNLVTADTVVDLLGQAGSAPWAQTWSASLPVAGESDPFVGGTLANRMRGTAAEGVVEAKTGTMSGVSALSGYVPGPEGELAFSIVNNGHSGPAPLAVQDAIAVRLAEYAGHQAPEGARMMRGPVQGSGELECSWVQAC
D-alanyl-D-alanine carboxypeptidase (Actinomadura sp. R39), sequence (P39045 whole entry): as above

Structure (SMILES): O=C(O)c1cc(NC(=O)c2cccs2)cc(B(O)O)c1
- pIC50 [1]: 4.49
- Activity (Streptococcus pneumoniae): 70%

Structure (SMILES): OB(O)c1ccc(-c2ccc(B(O)O)cc2)cc1
- Activity [2]: 95%
- Activity [3]: 104%
- solubility [4]: Insoluble

Structure (SMILES): OB(O)c1ccc(-c2ccccc2)cc1 [BIPHENYLBORONIC ACID]
- Activity [2]: 120%
- Activity [3]: 90%
- solubility [4]: Insoluble
- Activity [5]: 104%

Structure (SMILES): O=C(Cc1cccs1)Nc1cc(B(O)O)cc(C(=O)O)c1
- pIC50 [1]: 4.11
- Activity (Streptococcus pneumoniae): 53%

Structure (SMILES): O=C(Cc1ccccc1)Nc1cc(B(O)O)cc(C(=O)O)c1
- pIC50 [1]: 4.06

Structure (SMILES): COc1ccccc1C(=O)Nc1cc(B(O)O)cc(C(=O)O)c1
- pIC50 [1]: 4.64
- Activity (Streptococcus pneumoniae): 82%

Structure (SMILES): O=C(O)c1cc(NC(=O)c2ccccc2)cc(B(O)O)c1
- pIC50 [1]: 4.47
- Activity (Streptococcus pneumoniae): 85%

Structure (SMILES): CN(C)c1cccc2c(S(=O)(=O)Nc3cccc(B(O)O)c3)cccc12
- Activity [6]: 91%

Structure (SMILES): OB(O)c1ccccc1 [PHENYLBORONIC ACID]
- Activity [7]: 78%
- Activity [6]: 114%
- solubility [8]: Insoluble
- inhibition [9]: 50%

Structure (SMILES): O=C(O)c1ccc(B(O)O)s1
- pIC50 [10]: < 3.00

Structure (SMILES): CC1(C)OB(c2cccc(C(=O)O)c2)OC1(C)C
- Activity [7]: 98%
- Activity [6]: 93%
- Activity [11]: 38%
- solubility [8]: Insoluble
- inhibition [9]: > 50%

Structure (SMILES): O=C(O)c1cccc(B(O)O)c1
- pIC50 [1]: 3.40

Structure (SMILES): O=C(COc1ccccc1)Nc1cc(B(O)O)cc(C(=O)O)c1
- pIC50 [1]: 4.55
- Activity (Streptococcus pneumoniae): 83%

Structure (SMILES): OB(O)c1ccc(Oc2ccccc2)cc1
- Activity [2]: 108%

From ChEMBL document CHEMBL1155217, “Synthesis and evaluation of 3-(dihydroxyboryl)benzoic acids as D,D-carboxypeptidase R39 inhibitors” (J Med Chem, 2009)
